High-throughput results from PubChem BioAssay.
An excerpt weighted towards active compounds, which were near 6.4% of everything screened.
PLK1 PBD inh: Plk1 polo box domain binding inhibitors, primary screen, biochemical, fluorescence polarization; Serine/threonine-protein kinase PLK1 (Homo sapiens), P53350; 97,000 compounds, 0.13% hits; Plk1 PBD phosphopeptide binding; inhibition, %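 (tested at about 20 µM)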; in the data active = inhibition above about 34%, passing the limit was not always enough
PostGolgi ctrl: growth inhibition of yeast control strain, primary screen, counter-screen for post-Golgi transport modulator project; efflux-deficient yeast background strain, growth absorbance A615, 16 h; inhibition, % at 10 µM; 98,000 compounds, 5% hits; AID 738, 2007
HIV Rev-RRE inh: HIV-1 Rev-RRE binding inhibitors, primary screen, biochemical, FRET, protein-RNA interaction | P05866 | Rev peptide-RRE RNA binding | inhibition, % at 8 µM | 97,000 compounds, 0.79% hits;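 active = inhibition above the screen-wide mean plus 3 SD, cut at about 35% in these data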;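 note: 0% = median DMSO wells and 100% = median Neomycin B control wells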
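Test system: Cy5-tagged RRE RNA duplex with fluorescein-tagged Rev peptide | Read-out: % inhibition of FRET ratio versus controls | Probe or stimulus: Labelled Rev peptide | Incubation: 5 min RNA-compound premix plus 15 min binding step, 25 °C | Technique: FRET fluorescence readout | Benchmarks: DMSO low control, neomycin B high control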
EphB4 antag: EphB4-ephrin-B2 interaction antagonists, primary screen, biochemical, TNYL-RAW peptide probe, fluorescence polarization; AID 720, 2007; 97,000 compounds, 0.15% hits; Ephrin type-B receptor 4 (Homo sapiens), P54760; inhibition, % at 7 µM; EphB4 LBD / TNYL-RAW-Alexa532 peptide;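 active = inhibition above the screen-wide mean inhibition plus 3 SD, cut at about 15% in these data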;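 note: 0% = DMSO wells and 100% = excess unlabeled TNYL-RAW peptide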
PostGolgi yeast: phenotypic screen on post-Golgi transport, primary screen. post-Golgi transport phenotypic cell assay. inhibition, % at 10 µM. 98,000 compounds, 0.9% hits. AID 739, 2007;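 note: yeast cells grown in 1536-well plates; yeast grown about 18 h at 30C before absorbance read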
PLK1 kinase inh: human PLK1 kinase inhibitors, primary screen, biochemical, TR-FRET | recombinant PLK1 kinase, TR-FRET peptide phosphorylation | inhibition, % at 10 µM | Serine/threonine-protein kinase PLK1 (Homo sapiens), P53350 | 97,000 compounds, 0.53% hits;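 active = inhibition of 50% or more in the single-concentration screen; inactive = inhibition below 50%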;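 note: 0% = DMSO max control and 100% = H-89 dihydrochloride min control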
An asterisk follows results filed as active; [ ] = remark or other dose. Cut-off read from the data, not from the text of the source, unless noted: active = inhibition above about 30%; inactive = the rest.

What do the screens show for `CC(C)(C)c1nc(SCC(=O)Nc2nc3c(s2)CCCC3)c2ccccc2n1`?
PLK1 PBD inh: -30; PostGolgi ctrl: 34*; HIV Rev-RRE inh: 13; EphB4 antag: 0; PostGolgi yeast: -8; PLK1 kinase inh: -9

How did O=C(CSc1nnc(CNc2ccc(F)cc2)o1)OC1CCCCC1 do in these assays?
PLK1 PBD inh: 2; PostGolgi ctrl: 6; HIV Rev-RRE inh: 12; EphB4 antag: 1; PostGolgi yeast: -3; PLK1 kinase inh: -11

What do the screens show for `C=C(C)COc1ccc2c(C)c(CC(=O)OC)c(=O)oc2c1C`?
PLK1 PBD inh: -27; PostGolgi ctrl: 109*; HIV Rev-RRE inh: 4; EphB4 antag: 9; PostGolgi yeast: 104*; PLK1 kinase inh: -4

Results for O=C(O)c1ccccc1-c1ccccc1C(=O)NCCCO ?
PLK1 PBD inh: 9; PostGolgi ctrl: 6; HIV Rev-RRE inh: 1; EphB4 antag: -6; PostGolgi yeast: -4; PLK1 kinase inh: -2

What do the screens show for `CN(C)S(=O)(=O)c1cccc(C(=O)NCc2cccs2)c1`?
PLK1 PBD inh: -6; PostGolgi ctrl: 23; HIV Rev-RRE inh: 8; EphB4 antag: 3; PostGolgi yeast: 5; PLK1 kinase inh: -9

Results for Cc1ccc(-n2c(-c3ccc(Br)cc3)c[n+]3c2CCc2ccc4cccnc4c2-3)cc1 ?
PLK1 PBD inh: -12; PostGolgi ctrl: 50*; HIV Rev-RRE inh: 11; EphB4 antag: -5; PostGolgi yeast: 11; PLK1 kinase inh: 1

How did CCNc1nc(NCC)nc(-n2nc(C)cc2C)n1 do in these assays?
PostGolgi ctrl: 20; PostGolgi yeast: 5

How did Cc1ccc(NC(=O)c2ccc(CN3CCc4ccccc4C3)cc2)cc1 do in these assays?
PLK1 PBD inh: -13; PostGolgi ctrl: 13; HIV Rev-RRE inh: 1; EphB4 antag: -6; PostGolgi yeast: -4; PLK1 kinase inh: -14

What do the screens show for `Cc1cccc(NS(=O)(=O)c2ccc(C3CCCCC3)cc2)n1`?
PLK1 PBD inh: 4; PostGolgi ctrl: 27; HIV Rev-RRE inh: 2; EphB4 antag: -5; PostGolgi yeast: -2; PLK1 kinase inh: -21

What do the screens show for `COc1[nH]c(/N=C/c2ccccc2)c(C#N)c1C#N`?
PLK1 PBD inh: -25; PostGolgi ctrl: 9; HIV Rev-RRE inh: 38*; EphB4 antag: 4; PostGolgi yeast: -3; PLK1 kinase inh: -9

What do the screens show for `CC(C)(C)C(=O)C(Cc1ccccc1Cl)n1cncn1` (centres undefined)?
PLK1 PBD inh: 6; PostGolgi ctrl: 94*; HIV Rev-RRE inh: -2; EphB4 antag: 1; PostGolgi yeast: 99*; PLK1 kinase inh: -3

How did CCOCCCNc1nc2c(c(=O)n(C)c(=O)n2C)n1CCCc1ccccc1 do in these assays?
PLK1 PBD inh: -20; PostGolgi ctrl: 33*; HIV Rev-RRE inh: -2; EphB4 antag: 5; PostGolgi yeast: -12; PLK1 kinase inh: -7

Results for CC1(O)N(Cc2ccccc2)C(=O)OC12CCCCC2 (centres undefined) ?
PLK1 PBD inh: 1; PostGolgi ctrl: 46*; HIV Rev-RRE inh: 2; EphB4 antag: 0; PostGolgi yeast: -5; PLK1 kinase inh: -10

Results for Cc1cc(NC(=O)c2ccc(S(=O)(=O)N3CCCC3)cc2)nc2c1c(=O)oc1ccccc12 ?
PLK1 PBD inh: -14; PostGolgi ctrl: 12; HIV Rev-RRE inh: 4; EphB4 antag: -1; PostGolgi yeast: 4; PLK1 kinase inh: -55

How did Cc1ccccc1N1C(=O)c2cccc3c(N(C)CCO)ccc(c23)C1=O do in these assays?
PLK1 PBD inh: -26; PostGolgi ctrl: 11; HIV Rev-RRE inh: 125*[fluorescence artefact?]; EphB4 antag: 3; PostGolgi yeast: -2; PLK1 kinase inh: -33

What do the screens show for `CCCc1nc(SCC(=O)N2CCc3ccccc3C2)c2ccccc2n1`?
PLK1 PBD inh: -4; PostGolgi ctrl: 33*; HIV Rev-RRE inh: 9; EphB4 antag: 6; PostGolgi yeast: 2; PLK1 kinase inh: -13
